Measurements as given in PMC8049015 (Journal of Clinical Pharmacology, 2020).
Like-named read-outs stand apart in the source and are kept apart here. Marks after values point to notes of the source that are not given here. One block for each compound: values may come before it.

Tests used:
[1] = system: subjects with moderate to severe atopic dermatitis; assay: Exposure‐response logistic regression models; assay type: in vivo, human; conditions: logit scale; week 16, NRI; estimate
Procedure, shortened: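 Week-16 EASI-75, EASI-90 and IGA 0/1 responses from 167 phase 2b adults were each fitted by logistic regression with an Emax link, with estimates on the logit scale. The exposure was individual steady-state Cavg from empirical Bayesian population-PK parameters. Drug effect was tested by likelihood ratio at P < .01. Covariates were selected stepwise (entry P < .01, removal P < .001). Models were chosen by AIC, fit and precision.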

[2] = 7.5, 15, 30 mg once daily, 16 weeks; cited from earlier work
[3] = assay type: in vivo, human; conditions: steady state, median (5th to 95th percentiles), model‐predicted
Procedure, shortened: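 Plasma exposures at steady state over a dosing interval (median, 5th–95th percentiles) were predicted by a 2-compartment population-PK model for the oral extended-release once-daily regimens. Absorption was mixed zero- and first-order with a lag time. Sparse samples from weeks 2 and 4 (predose) and weeks 8, 12 and 16 (any time) were assayed by validated LC-MS.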

[4] = system: subjects with moderate to severe atopic dermatitis; conditions: week 16, placebo 23%, cited from earlier work
[5] = system: subjects with moderate to severe RA; conditions: cited from earlier work
[6] = cited from earlier work
[7] = system: subjects with moderate to severe atopic dermatitis; assay: Phase 2b dose‐ranging study, observed efficacy in week 16; assay type: in vivo, human; conditions: week 16, NRI
[8] = system: moderate to severe atopic dermatitis; conditions: phase 3 studies; cited from earlier work
[9] = 15 mg once daily extended‐release

Cmin ([3]; 7.5 mg once daily extended‐release): 2.0 (0.56‐6.2) ng/mL
Cmax [3, 9]: 41.2 (27.7‐65.8) ng/mL
Cmin [3, 9]: 2.7 (1.2‐11.3) ng/mL
Cmin ([3]; 30 mg once daily extended‐release): 6.6 (2.1‐22.1) ng/mL
Compound: CC[C@@H]1CN(C(=O)NCC(F)(F)F)C[C@@H]1c1cnc2cnc3[nH]ccc3n12 [upadacitinib]
Emax, probability of achieving EASI‐75 [1]: 5.35 (17% ^a )
Emax, probability of achieving EASI‐90 [1]: 6.2 (13% ^a )
Emax, probability of achieving IGA 0/1 [1]: 5.78 (12% ^a )
Dose relationship for serious infections or overall incidence of adverse events [2]: no dose relationship was observed
Dose‐limiting safety events [2]: No dose‐limiting safety events were observed
Mean improvement in EASI from baseline ([4]; 7.5 mg once daily): 39%
Mean improvement in EASI from baseline ([4]; 15 mg once daily): 62%
Mean improvement in EASI from baseline ([4]; 30 mg once daily): 74%
Estimated increase in the percentage of subjects achieving ACR 20/50/70 responses or DAS‐28 low disease activity and clinical remission, 30 mg once daily compared with 15 mg once daily exposures [5]: < 5%
Oral bioavailability of the extended‐release tablet relative to the same dose of the immediate‐release formulation [6]: 76%
Dose proportionality of plasma exposure ([6]; over the evaluated dose range across clinical studies): approximately dose proportional
Accumulation with repeated dosing ([6]; twice daily immediate‐release or once daily extended‐release): no significant accumulation
Observed percentage of subjects achieving EASI‐75 ([7]; 7.5 mg once daily): [29] %
Observed percentage of subjects achieving EASI‐90 ([7]; 7.5 mg once daily): [14] %
Observed percentage of subjects achieving IGA 0/1 ([7]; 7.5 mg once daily): [14] %
Observed percentage of subjects achieving EASI‐90 ([7]; 15 mg once daily): [26] %
Observed percentage of subjects achieving IGA 0/1 ([7]; 15 mg once daily): [31] %
Observed percentage of subjects achieving EASI‐90 ([7]; 30 mg once daily): [50] %
Observed percentage of subjects achieving IGA 0/1 ([7]; 30 mg once daily): [50] %

Compound: dupilumab
Patients who achieved no or almost no disease activity [8]: < 40%
